Screening results: PubChem BioAssay, The Scripps Research Institute Molecular Screening Center
EBNA-1 inhibitor: blocks EBNA-1 binding to DNA; AID 1950; inhibition, % at 14.8 µM; hit rate 0.34% among 300,000; EBNA-1 DNA binding, fluorescence polarization; in the data active means inhibition above about 28%
HCV NS3 hel inh: inhibitors of Hepatitis C virus NS3 helicase. inhibition, % at 10.9 µM. NS3 helicase DNA unwinding, Cy5 molecular beacon fluorescence. AID 1800. hit rate 0.56% among 290,000;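 active means inhibition above the mean of all tested compounds plus 3 SD, set per campaign, cut at about 35% in these data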;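 further: 0% = DMSO wells and 100% = thioflavine S control wells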
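test system = hepatitis C virus NS3 helicase domain fragment enzyme | reagent = annealed dual-labelled DNA beacon duplex, ATP-started | times = 1 h at 25 °C | detection = Cy5 fluorescence, 0 and 60 min reads | read-out basis = percent inhibition from t60/t0 fluorescence ratio | control set = DMSO and thioflavine S | replication = one well per compound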
core dimer inh: blocks dimerization of HCV core protein; inhibition, % at 5 µM; TR-FRET GST/Flag-core106 dimerization, 1536-well; hit rate 0.33% among 300,000;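 active means inhibition above the mean of all tested compounds plus 3 SD, set per screening campaign, cut at about 45% in these data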
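System: GST/Flag-tagged HCV core106 proteins. Incubation: compound-protein-antibody incubation 4 h at 22.5 °C. Technique: HTRF with 340 nm excitation, 617/671 nm emission. Medium: KF-containing HEPES buffer, pH 7.45, DTT, CHAPS, BSA. Read-out: inhibition (%) from 671 over 617 nm ratio. Also added: Eu(K)-anti-GST 90 ng/mL plus XL665-anti-Flag 1 µg/mL.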
PP1 counter: counter-screen for PP5 inhibitors: inhibitors of human PP1-alpha; inhibition, % at 6.7 µM; hit rate 0.9% among 320,000; P62136; purified PP1alpha, OMFP fluorescence; AID 2235;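 active means inhibition above the mean inhibition of all tested compounds plus 3 SD, computed separately for each screening campaign, cut at about 15% in these data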
Target sequence (P62136 whole entry, looked up): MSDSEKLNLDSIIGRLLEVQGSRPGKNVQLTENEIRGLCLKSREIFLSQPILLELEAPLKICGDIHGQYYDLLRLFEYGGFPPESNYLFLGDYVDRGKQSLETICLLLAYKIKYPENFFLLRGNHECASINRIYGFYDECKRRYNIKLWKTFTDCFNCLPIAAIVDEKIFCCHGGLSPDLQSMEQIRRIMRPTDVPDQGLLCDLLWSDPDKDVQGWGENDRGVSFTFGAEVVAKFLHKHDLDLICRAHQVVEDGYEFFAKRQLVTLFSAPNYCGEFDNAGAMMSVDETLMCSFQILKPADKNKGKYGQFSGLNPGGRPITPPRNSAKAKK
ZTA DNA inh: counter-screen for EBNA-1 inhibitors: inhibitors of Epstein-Barr virus ZTA. P03206. ZTA-DNA binding, fluorescence polarization. inhibition, % at 11 µM. hit rate 0.15% among 320,000; in the data active means inhibition above about 33%
Target sequence (P03206 whole entry, looked up): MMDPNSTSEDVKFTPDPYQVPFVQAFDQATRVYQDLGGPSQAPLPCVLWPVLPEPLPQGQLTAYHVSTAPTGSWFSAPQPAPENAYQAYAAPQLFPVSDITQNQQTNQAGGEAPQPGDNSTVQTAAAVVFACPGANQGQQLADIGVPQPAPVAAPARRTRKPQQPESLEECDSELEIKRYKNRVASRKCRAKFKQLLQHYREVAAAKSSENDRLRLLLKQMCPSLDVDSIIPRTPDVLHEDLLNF
Active calls of the source: *. In the library only some 1.9% were active in any assay of this set; here they are far more common.

Results for O=C(Cc1cccc2ccccc12)N/N=C/c1ccc(OC(=O)/C=C/c2ccco2)cc1 ?
EBNA-1 inhibitor: 5.8; HCV NS3 hel inh: 15.3; core dimer inh: 64.8*; PP1 counter: 8.6; ZTA DNA inh: -6.5

What do the screens show for `CS(=O)(=O)C1=NSC2=NC(=O)/C(=C\c3cccn3-c3ccccc3Cl)C(=N)N21`?
EBNA-1 inhibitor: -3.9; HCV NS3 hel inh: 27.7; core dimer inh: 40.0; PP1 counter: 7.1; ZTA DNA inh: 9.3

What do the screens show for `COc1ccc(S(=O)(=O)Nc2ccccc2N2CCOCC2)cc1[N+](=O)[O-]`?
EBNA-1 inhibitor: -2.6; HCV NS3 hel inh: -5.7; core dimer inh: -5.8; PP1 counter: -4.6; ZTA DNA inh: -10.1

Results for O=[N+]([O-])c1ccc(/C=C/C2=NN(c3ccccc3)C(c3ccco3)C2)o1 (stereo not given) ?
HCV NS3 hel inh: 8.4

How did O=C(CN1C(=O)/C(=C\c2ccco2)SC1=S)Nc1ccc(O)cc1C(=O)O do in these assays?
EBNA-1 inhibitor: 4.9; HCV NS3 hel inh: 31.4; core dimer inh: -0.1; PP1 counter: 1.3; ZTA DNA inh: 27.6

What do the screens show for `O=C(c1ccc(NS(=O)(=O)c2ccc3[nH]c(=O)[nH]c3c2)cc1)N1CCCC(C(F)(F)F)C1` (stereo not given)?
EBNA-1 inhibitor: 15.2; core dimer inh: -4.0; PP1 counter: -1.0; ZTA DNA inh: 9.7

Results for CC(C)c1ccccc1NC(=O)COc1ccc2c(=O)c(Oc3ccc4ccccc4c3)coc2c1 ?
EBNA-1 inhibitor: -0.5; HCV NS3 hel inh: 0.3; core dimer inh: 23.3; PP1 counter: 18.4*; ZTA DNA inh: -11.3

How did CCSc1ncnc2c1sc1nc(-c3ccco3)c3c(c12)CC(C)(C)OC3 do in these assays?
EBNA-1 inhibitor: 1.9; HCV NS3 hel inh: 26.6; core dimer inh: 65.3*; PP1 counter: -0.1; ZTA DNA inh: -7.2

What do the screens show for `CC(=O)Cc1nsc(NC(=O)c2ccc(COc3ccccc3Cl)o2)n1`?
EBNA-1 inhibitor: -13.1; HCV NS3 hel inh: -16.4; core dimer inh: -1.1; PP1 counter: 1.8; ZTA DNA inh: 5.9

Results for CCc1ccc2[nH]c(=O)c(C3C(C#N)=C(N)Oc4c3ccc3cccnc43)cc2c1 (stereo not given) ?
EBNA-1 inhibitor: 10.0; HCV NS3 hel inh: 17.3; core dimer inh: 14.3; PP1 counter: 23.4*; ZTA DNA inh: 13.9

Results for O=C(Nc1ccc(-c2nc3ccccc3s2)c(OC(=O)c2ccccc2)c1)c1ccccc1 ?
EBNA-1 inhibitor: 10.7; HCV NS3 hel inh: 11.2; core dimer inh: 57.7*; PP1 counter: -3.0; ZTA DNA inh: 6.0

What do the screens show for `CC(=O)Nc1ccc2nc(-c3ccccn3)[nH]c2c1`?
EBNA-1 inhibitor: 18.8; HCV NS3 hel inh: 4.7; core dimer inh: -3.6; PP1 counter: 3.8; ZTA DNA inh: -15.4

What do the screens show for `CCOc1cc(C(=O)OCC(=O)NCc2ccco2)cc(OCC)c1OCC`?
EBNA-1 inhibitor: -1.7; HCV NS3 hel inh: 25.3; core dimer inh: 52.3*; PP1 counter: -3.8; ZTA DNA inh: 10.8

How did COc1ccccc1N1CCN(C(=O)CSc2nc3ccccc3[nH]2)CC1 do in these assays?
EBNA-1 inhibitor: 5.8; HCV NS3 hel inh: -8.2; core dimer inh: -26.5; PP1 counter: 17.1*; ZTA DNA inh: 4.5

How did Cc1ccc2nc(-c3ccc(SCC(=O)Nc4ccc5c(c4)OCCO5)nc3)[nH]c2c1 do in these assays?
EBNA-1 inhibitor: 18.9; HCV NS3 hel inh: -35.0; core dimer inh: 9.8; PP1 counter: 7.5; ZTA DNA inh: 4.6

Results for Cc1ccc(Nc2cc(C)c3ccc(O)cc3n2)cc1C ?
EBNA-1 inhibitor: -1.1; HCV NS3 hel inh: -62.4; core dimer inh: -4.4; PP1 counter: 17.0*; ZTA DNA inh: -0.1

How did CC1CCCC(C)N1C(=O)CN1C(=O)c2ccccc2S1(=O)=O (stereo not given) do in these assays?
PP1 counter: -0.8; ZTA DNA inh: -0.5

Results for Cc1ccc2nc(N3CCN(S(=O)(=O)c4ccc5c(c4)OCCO5)CC3)c(C#N)cc2c1 ?
EBNA-1 inhibitor: 11.5; HCV NS3 hel inh: -6.9; core dimer inh: 59.2*; PP1 counter: 4.9; ZTA DNA inh: 1.4

What do the screens show for `O=C(OCc1cc(=O)n2c(n1)sc1ccccc12)c1cccc(O)c1`?
EBNA-1 inhibitor: -0.3; HCV NS3 hel inh: 9.5; core dimer inh: 50.8*; PP1 counter: 2.7; ZTA DNA inh: 8.9

Results for O=C(Nc1nnc(-c2ccccn2)o1)c1cccc(Br)c1 ?
EBNA-1 inhibitor: -0.7; HCV NS3 hel inh: -2.2; core dimer inh: -7.3; PP1 counter: 15.5*; ZTA DNA inh: -0.1

How did Cc1ccc(C)c(NC(=O)c2ccccc2O)c1 do in these assays?
EBNA-1 inhibitor: 4.9; HCV NS3 hel inh: 6.6; core dimer inh: -3.0; PP1 counter: 1.5; ZTA DNA inh: -12.7

What do the screens show for `O=C(Nc1ncn[nH]1)c1ccc(Cl)c(S(=O)(=O)Nc2ccc(Cl)cc2)c1`?
EBNA-1 inhibitor: -1.3; HCV NS3 hel inh: 3.6; core dimer inh: -6.3; PP1 counter: 16.5*; ZTA DNA inh: -12.6

How did CC(CNC(=O)Cn1ccc(N)nc1=O)c1ccccc1 (stereo not given) do in these assays?
PP1 counter: -6.2; ZTA DNA inh: -8.0

Results for O=c1c2ccccc2nc(/C=C/c2cccnc2)n1CCc1ccccc1 ?
EBNA-1 inhibitor: -14.4; HCV NS3 hel inh: -11.4; core dimer inh: 2.6; PP1 counter: 15.7*; ZTA DNA inh: -14.6

How did COC(=O)[C@H](Cc1ccccc1)NC(=O)NCCc1ccccc1F do in these assays?
EBNA-1 inhibitor: 8.5; HCV NS3 hel inh: 11.6; core dimer inh: 3.0; PP1 counter: -3.6; ZTA DNA inh: 8.8

What do the screens show for `CCN=C1S/C(=C\c2cn(CC(=O)NCc3ccco3)c3ccccc23)C(=O)N1CC`?
EBNA-1 inhibitor: 9.7; HCV NS3 hel inh: 5.2; core dimer inh: -1.5; PP1 counter: 15.3*; ZTA DNA inh: -6.6

What do the screens show for `Cc1ccc(N2C(=O)CCC2(C(N)=O)c2ccccc2)cc1` (stereo not given)?
EBNA-1 inhibitor: -5.1; HCV NS3 hel inh: 3.7; core dimer inh: 0.2; PP1 counter: -4.7; ZTA DNA inh: -4.2

Results for O=C(Nc1nc(-c2ccccn2)cs1)C1CC1 ?
EBNA-1 inhibitor: 0.3; HCV NS3 hel inh: -2.3; core dimer inh: -9.5; PP1 counter: 8.7; ZTA DNA inh: -0.8

Results for Cc1cc(C2=NNC(=NCCc3ccccc3)SC2)c(C)n1-c1c(C)n(C)n(-c2ccccc2)c1=O ?
EBNA-1 inhibitor: 3.7; HCV NS3 hel inh: 0.1; core dimer inh: 32.5; PP1 counter: 18.8*; ZTA DNA inh: 2.9
